HSF1 activator: HSF-1 activators, primary screen, NIH3T3-HGL cells, MG132 stress, luminescence, single point | NIH3T3-HGL HSF-1 luciferase reporter, 8 h; 100% = twice DMSO control signal | activation, % at 9 µM | 1.7% of 300,000 active | AID 504408, 2011;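 active = mean replicate activation of at least 50% with a set share of replicates each reaching 50%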
HCV NS3 hel inh: inhibitors of HCV NS3 helicase, primary screen, biochemical, Cy5 molecular beacon fluorescence; Hepatitis C virus NS3 helicase; NS3 helicase DNA unwinding; inhibition, % at 10.9 µM; 0.56% of 290,000 active; AID 1800, 2009;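 active = inhibition above the mean of all tested compounds plus 3 SD, set per campaign, cut at about 35% in these data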
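System: Hepatitis C virus NS3 helicase domain fragment enzyme | Reagent: Annealed dual-labelled DNA beacon duplex, ATP-started | Compound dosing: 10.9 µM single point, 0.8% DMSO | Incubation: 1 h reaction at 25 °C, ATP-initiated | Technique: Cy5 fluorescence | Evaluation: Percent inhibition from t60/t0 fluorescence ratio | Benchmarks: Low DMSO, high thioflavine S at 110 µM | Replication: Singlicate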
Lipid droplet: inhibitors of hepatocyte lipid droplet formation, primary screen, imaging, high-throughput imaging, BODIPY stain; AML12 mouse hepatocytes, oleate lipid droplets; inhibition, % at 6.5 µM; 0.4% of 240,000 active;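 active = lipid droplet intensity inhibited by at least 50%, with more than 500 cells counted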
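material = mouse AML12 hepatocyte cell line, fixed after treatment | also added = 100 µM oleic acid challenge | doses = compound at 6.5 µM only | schedule = overnight exposure | technique = Image-based BODIPY and DAPI two-channel analysis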
HSP90 inh: HSP90 inhibitors, primary screen, cell lysate, luminescence. Heat shock protein HSP 90 (rabbit reticulocyte lysate; luciferase refolding). Rabbit reticulocyte lysate, luciferase refolding luminescence, 3 h. inhibition, % at 5.6 µM. 0.91% of 290,000 active. AID 1789, 2009;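 active = inhibition above the screen-wide mean plus 3 SD, computed separately per campaign, cut at about 16% in these data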;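 also: inhibitors lower the luminescence because luciferase stays unfolded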
HSF1 inh: HSF1 inhibitors in luciferase reporter cells, primary screen, cell-based, NIH3T3, luminescence. NIH3T3-HGL HSE-luciferase, MG132-induced, luminescence 8 h; active compounds read low. activity change, negative = inhibition, % at 7.5 µM (by protocol). 0.77% of 300,000 active. AID 2098, 2009;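 active = more than half of replicate wells show activity change below -50%, luminescence cut by over half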;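 also: luciferase reports HSF-1 transcriptional activity via heat shock element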
NS3 helicase cf: HCV NS3 helicase inhibitors, retest, confirmation, biochemical, Cy5 molecular beacon fluorescence, triplicate. shares compounds with HCV NS3 hel inh. NS3 helicase DNA unwinding. inhibition, % at 10.9 µM. 31% of 1,600 active;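 active = inhibition above the mean of all tested compounds plus 3 SD, cutoff set per campaign, cut at about 36% in these data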
FID counter trip: compounds displacing fluorescent DNA intercalator, artefact control for HCV NS3 helicase inhibitor project, biochemical, FID fluorescence, triplicate | AID 1945, 2009 | inhibition, % at 7.9 µM | 4% of 1,600 active | DNA fluorescent intercalator displacement | shares compounds with HCV NS3 hel inh; in the data active = inhibition above about 37%;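 also: higher means more displacement of ethidium bromide from the DNA hairpin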
Each line names hits and unclear results; the compound was inactive in the other large screens (follow-up assays come after a bar, where shown). The list is not random: actives were taken first. Their share in the collection is about 3.8%.

Cc1cc([N+](=O)[O-])cnc1NC(C)c1ccccc1 (centres undefined)	none (no result: Lipid droplet)
O=C(CCc1nc2ccccc2c(=O)[nH]1)Nc1ccc(F)c([N+](=O)[O-])c1	HCV NS3 hel inh 51.6 | NS3 helicase cf inactive | FID counter trip inactive
CCOc1ccc(NC(=O)CC2SC(=O)N(c3ccccc3)C2=O)cc1 (centres undefined)	HCV NS3 hel inh 38 | NS3 helicase cf inactive | FID counter trip inactive
O=C(COC(=O)/C=C/c1ccco1)Nc1ncc(C(F)(F)F)cc1Cl	HCV NS3 hel inh 55 | NS3 helicase cf inactive | FID counter trip inactive
CCOc1ccc(N=C2NN=C(c3cc(C)n(CC4CCCO4)c3C)CS2)cc1 (centres undefined)	HCV NS3 hel inh 41 | NS3 helicase cf inactive | FID counter trip inactive
C=CCn1c(C)cc(C2=NNC(=Nc3ccc(C)cc3)SC2)c1C	none
Fc1ccc(-c2nc3n(n2)Cc2ccccc2-3)cc1	none (no result: HSF1 activator, HSF1 inh)
CCN1C(=O)c2cccc3c(S(=O)(=O)Nc4ccccn4)ccc1c23	none (no result: Lipid droplet)
Cc1ccc(OCC(=O)N/N=C\c2ccc(-c3cccc(C(=O)O)c3)o2)c(C)c1	HCV NS3 hel inh 42.7 | NS3 helicase cf 91.4 | FID counter trip inactive
COc1ccc(S(=O)(=O)N(C)c2ccc(C(=O)Nc3cccnc3)cc2)cc1	none
CCOc1cc(S(=O)(=O)NCc2cccnc2)c(C)cc1C	none
COc1ccc(NC(=O)c2cc(-c3ccco3)nc3ccccc23)cc1S(=O)(=O)N1CCOCC1	HCV NS3 hel inh 54.0 | NS3 helicase cf 73.3 | FID counter trip inactive
CC(C)(C)c1csc(NC(=O)c2ccc(Cl)s2)n1	none
CN(C)c1ccc(N=Cc2ccco2)cc1	HCV NS3 hel inh 41 (no result: HSF1 activator, Lipid droplet, HSF1 inh) | NS3 helicase cf inactive | FID counter trip inactive
CCOc1ccc(/C=N/NC(=O)c2ccc(Cn3cc(Br)cn3)o2)cc1	none
CC(=O)c1sc2nc(CSc3nnnn3-c3ccccc3)[nH]c(=O)c2c1C	HCV NS3 hel inh 36 | NS3 helicase cf inactive | FID counter trip inactive
Cc1ccc(O)c(CP(=O)(c2ccccc2)c2ccccc2)c1	none
CN(C)N1C(N)=C(C#N)C(c2ccc3c(c2)OCO3)C2=C1CCCC2=O (centres undefined)	none
CCc1[nH]c(C(=O)O)c(C)c1C(=O)OC	none
COc1cc(OC)nc(-n2ncc(Br)c(Br)c2=O)n1	none (no result: HSF1 activator, Lipid droplet, HSF1 inh)
CCOc1ccc(CCNC(=O)COC(=O)c2cccc(OC)c2O)cc1OCC	none
Cc1c(Cl)cccc1NC(=O)CSc1sc2c(O)cc(=O)[nH]c2c1C#N	HCV NS3 hel inh 37.4 | NS3 helicase cf inactive | FID counter trip inactive
CC(=O)Nc1ccc(NC(=O)CC2Nc3cccc4cccc(c34)NC2=O)cc1 (centres undefined)	HCV NS3 hel inh 46 (no result: Lipid droplet) | NS3 helicase cf inactive | FID counter trip inactive
COc1ccc(OCC(O)CNS(=O)(=O)c2cccs2)cc1 (centres undefined)	none
C=CCN=C1NN=C(c2cc(C)n(CCOC)c2C)CS1	none
O=C(NCc1cc([N+](=O)[O-])ccc1O)c1cc(-c2ccncc2)nc2ccccc12	none
CCCCn1c(=NC(=O)c2ccco2)c(C(=O)OCC)cc2c(=O)n3ccccc3nc21	none (no result: Lipid droplet)
COc1ccc(CNC(=O)CNC(=O)c2cccs2)c(OC)c1	none
O=C(CCC(=O)NCc1ccccc1)NCc1ccccc1	HCV NS3 hel inh 48.4 (no result: Lipid droplet) | NS3 helicase cf inactive | FID counter trip inactive
COc1ccc(NC(=O)c2ccc(OC(F)F)cc2)cc1Cl	none
Cc1ccc(CNC(=O)CNC(=S)N(Cc2ccccc2)Cc2ccccc2F)cc1	none
Cc1ccc(NC(=O)COC(=O)C2CC3C=CC2C3)cc1S(=O)(=O)N1CCCCC1 (centres undefined)	HSF1 activator 63, HCV NS3 hel inh 62 | NS3 helicase cf inactive | FID counter trip inactive
CCNc1ccccc1CP(=O)(c1ccccc1)c1ccccc1O (centres undefined)	HCV NS3 hel inh 64 | NS3 helicase cf inactive | FID counter trip inactive
O=C(/C=C1\C(=O)Nc2ccccc21)/C=C1\C(=O)Nc2ccccc21	HCV NS3 hel inh 54 (no result: HSF1 activator, HSF1 inh) | NS3 helicase cf inactive | FID counter trip inactive
O=C(c1ccc(F)cc1)N1CCC(C(=O)N2CCN(S(=O)(=O)c3cccc([N+](=O)[O-])c3)CC2)CC1	none (no result: HCV NS3 hel inh, Lipid droplet, HSP90 inh)
Cc1ccc(N=Cc2ccc(N(C)C)cc2)cc1	none (no result: Lipid droplet)
COC(=O)c1c(-c2ccccc2)csc1N1C(=O)Nc2ccccc2N1O	none
CN1CCN(C(c2ccc(C(F)(F)F)cc2)c2cc(Cl)c3cccnc3c2O)CC1 (centres undefined)	none
COc1ccc(N=C2SC(CC(=O)Nc3ccccc3OC)C(=O)N2Cc2ccco2)cc1 (centres undefined)	HCV NS3 hel inh 40.9 | NS3 helicase cf inactive | FID counter trip inactive
CCC(C)(C(=O)NC1CCCCC1)N(Cc1ccco1)C(=O)c1ccc2c(c1)OCO2 (centres undefined)	HCV NS3 hel inh 36 | NS3 helicase cf inactive | FID counter trip inactive
CCCC(NC(=O)COc1cc2c(c3oc(=O)c(C)c(C)c13)CCC(C)(C)O2)C(=O)O (centres undefined)	HCV NS3 hel inh 55 | NS3 helicase cf inactive | FID counter trip inactive
COc1ccc(Cl)cc1NC(=O)C(C)N(C)Cc1cccc(Cl)c1Cl (centres undefined)	none
O=C1CCC(C(=O)N2CCc3ccccc3C2)CN1CCCN1CCOCC1 (centres undefined)	none
C=C(C)CSc1nnc(-c2ccc(OC)cc2)n1N	none (no result: Lipid droplet)
O=S(=O)(CCN1CCCCC1)Oc1ccc(Cl)cc1Cl	none
N#CC1=C(SCC(=O)c2ccccc2)NC2=C(C(=O)CCC2)C1c1ccco1 (centres undefined)	HCV NS3 hel inh 38 | NS3 helicase cf inactive | FID counter trip inactive
CNC(=S)N(CCc1c(C)[nH]c2ccc(F)cc12)Cc1ccco1	none
O=C(O)CSc1cc(NS(=O)(=O)c2ccc(Cl)cc2)c2ccccc2c1O	HCV NS3 hel inh 42.9 | NS3 helicase cf 50.4 | FID counter trip 44.6
CCc1nnc(NS(=O)(=O)c2ccc(NC(=S)NC(=O)c3ccc(OC)cc3)cc2)s1	HCV NS3 hel inh 37.3 | NS3 helicase cf 52.2 | FID counter trip inactive
CCC(C(=O)Nc1cc(Cl)c(OC)cc1OC)c1ccccc1 (centres undefined)	none
